Source: ChEMBL document CHEMBL1275392, “Assessment of chemoselective neoglycosylation methods using chlorambucil as a model” (2010)

Assays:
MDA-MB-468 = assay: Growth inhibition of human MDA-MB-468 cells at 10 uM after 7 days by celltiter-glo assay; assay type: functional; details: MDA-MB-468, 168 h, read-out: GI
[1] = Growth inhibition of human Hs 578T cells at 10 uM after 7 days by celltiter-glo assay; assay type: functional; details: 168 h, read-out: GI
MDA-MB-231 = assay: Growth inhibition of human MDA-MB-231 cells at 10 uM after 7 days by celltiter-glo assay; assay type: functional; details: MDA-MB-231, 168 h, read-out: GI
CAKI-1 = assay: Growth inhibition of human Caki1 cells at 10 uM after 7 days by celltiter-glo assay; assay type: functional; details: CAKI-1, 168 h, read-out: GI
ACHN = assay: Growth inhibition of human ACHN cells at 10 uM after 7 days by celltiter-glo assay; assay type: functional; details: 168 h, read-out: GI
786-0 = assay: Growth inhibition of human 786-0 cells at 10 uM after 7 days by celltiter-glo assay; assay type: functional; details: 786-0, 168 h, read-out: GI
SK-OV-3 [2] = assay: Growth inhibition of human SKOV3 cells at 10 uM after 7 days by celltiter-glo assay; assay type: functional; details: SK-OV-3, 168 h, read-out: GI
SK-MEL-2 = assay: Growth inhibition of human SK-MEL-2 cells at 10 uM after 7 days by celltiter-glo assay; assay type: functional; details: SK-MEL-2, 168 h, read-out: GI
M14 [3] = assay: Growth inhibition of human M14 cells at 10 uM after 7 days by celltiter-glo assay; assay type: functional; details: M14, 168 h, read-out: GI
DU-145 [4] = assay: Growth inhibition of human DU145 cells at 10 uM after 7 days by celltiter-glo assay; assay type: functional; details: DU-145, 168 h, read-out: GI
SNB-75 [5] = assay: Growth inhibition of human SNB75 cells at 10 uM after 7 days by celltiter-glo assay; assay type: functional; details: SNB-75, 168 h, read-out: GI
SNB-19 [6] = assay: Growth inhibition of human SNB19 cells at 10 uM after 7 days by celltiter-glo assay; assay type: functional; details: SNB-19, 168 h, read-out: GI
SW-620 = assay: Growth inhibition of human SW620 cells at 10 uM after 7 days by celltiter-glo assay; assay type: functional; details: SW-620, 168 h, read-out: GI
NCI-H522 [7] = assay: Growth inhibition of human NCI-H522 cells at 10 uM after 7 days by celltiter-glo assay; assay type: functional; details: NCI-H522, 168 h, read-out: GI
NCI-H322M = assay: Growth inhibition of human NCI-H322M cells at 10 uM after 7 days by celltiter-glo assay; assay type: functional; details: 168 h, read-out: GI
NCI-H23 = assay: Growth inhibition of human NCI-H23 cells at 10 uM after 7 days by celltiter-glo assay; assay type: functional; details: NCI-H23, 168 h, read-out: GI
HOP-92 = assay: Growth inhibition of human HOP92 cells at 10 uM after 7 days by celltiter-glo assay; assay type: functional; details: HOP-92, 168 h, read-out: GI
[8] = Growth inhibition of human […] cells at 10 uM after 7 days by celltiter-glo assay; assay type: functional; details: 168 h, read-out: GI
HL-60(TB) = assay: Growth inhibition of human HL-60(TB) cells at 10 uM after 7 days by celltiter-glo assay; assay type: functional; details: HL-60, 168 h, read-out: GI
UACC-62 = assay: Growth inhibition of human UACC62 cells after 7 days by celltiter-glo assay; assay type: functional; details: UACC-62, 168 h
OVCAR-4 = assay: Growth inhibition of human OVCAR4 cells after 7 days by celltiter-glo assay; assay type: functional; details: OVCAR-4, 168 h
A549 [9] = assay: Growth inhibition of human A549 cells expressing p53 after 7 days by celltiter-glo assay; assay type: functional; details: A549, 168 h
SK-OV-3 [10] = assay: Growth inhibition of human SKOV3 cells after 7 days by celltiter-glo assay; assay type: functional; details: SK-OV-3, 168 h
UO-31 = assay: Growth inhibition of human UO31 cells after 7 days by celltiter-glo assay; assay type: functional; details: UO-31, 168 h
T47D = assay: Growth inhibition of human T47D cells after 7 days by celltiter-glo assay; assay type: functional; details: 168 h
[11] = Growth inhibition of human p53 deficient Hep3B cells after 7 days by celltiter-glo assay; assay type: functional, Hep 3B2; details: 168 h
In short: (§1)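 Cells seeded at 500 per well in 384-well plates. Compounds came from 30 mM DMSO stocks, serially diluted and tested in quadruplicate. Incubation was 7 d at 37 °C under 5% CO2. Calcein AM (10 μM) and EthD-1 were added, followed by a fluorescence read. CellTiter-Glo lysis was then done for 10 min at room temperature, with a luminescence read. GI50 came from curve fitting.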

[12] = Ratio of compound GI50 to chlorambucil GI50 for human H1299 cells; assay type: functional
MDA-MB-435 = assay: Growth inhibition of human MDA-MB-435 cells after 7 days by celltiter-glo assay; assay type: functional; details: MDA-MB-435, 168 h
M14 [13] = assay: Growth inhibition of human M14 cells after 7 days by celltiter-glo assay; assay type: functional; details: M14, 168 h
LOX IMVI = assay: Growth inhibition of human LOXIMVI cells after 7 days by celltiter-glo assay; assay type: functional; details: 168 h
DU-145 [14] = assay: Growth inhibition of human DU145 cells after 7 days by celltiter-glo assay; assay type: functional; details: DU-145, 168 h
U-251 = assay: Growth inhibition of human U251 cells after 7 days by celltiter-glo assay; assay type: functional; details: U-251, 168 h
SNB-75 [15] = assay: Growth inhibition of human SNB75 cells after 7 days by celltiter-glo assay; assay type: functional; details: SNB-75, 168 h
SNB-19 [16] = assay: Growth inhibition of human SNB19 cells after 7 days by celltiter-glo assay; assay type: functional; details: SNB-19, 168 h
SF-539 = assay: Growth inhibition of human SF539 cells after 7 days by celltiter-glo assay; assay type: functional; details: SF-539, 168 h
SF-295 = assay: Growth inhibition of human SF295 cells after 7 days by celltiter-glo assay; assay type: functional; details: SF-295, 168 h
SF-268 = assay: Growth inhibition of human SF268 cells after 7 days by celltiter-glo assay; assay type: functional; details: SF-268, 168 h
HCT-15 = assay: Growth inhibition of human HCT15 cells after 7 days by celltiter-glo assay; assay type: functional; details: HCT-15, 168 h
HCT-116 = assay: Growth inhibition of human HCT116 cells after 7 days by celltiter-glo assay; assay type: functional; details: HCT-116, 168 h
[17] = Growth inhibition of human p53 deficient H1299 cells after 7 days by celltiter-glo assay; assay type: functional; details: NCI-H1299, 168 h; in short: as §1
NCI-H522 [18] = assay: Growth inhibition of human NCI-H522 cells after 7 days by celltiter-glo assay; assay type: functional; details: NCI-H522, 168 h
NCI-H460 = assay: Growth inhibition of human NCI-H460 cells after 7 days by celltiter-glo assay; assay type: functional; details: NCI-H460, 168 h
EKVX = assay: Growth inhibition of human EKVX cells after 7 days by celltiter-glo assay; assay type: functional; details: 168 h
A549 [19] = assay: Growth inhibition of human A549 cells after 7 days by celltiter-glo assay; assay type: functional; details: A549, 168 h
CCRF-CEM = assay: Growth inhibition of human CCRF-CEM cells after 7 days by celltiter-glo assay; assay type: functional; details: 168 h

Q: With `CON(CCCc1ccc(N(CCCl)CCCl)cc1)C1OC[C@@H](O)[C@@H]1O` (stereo not given in full) as the compound, how does the inhibition of growth at 10 µM (MDA-MB-468) read?
A: 43.9%

Q: And the inhibition of growth at 10 µM [1]?
A: 139%

Q: And the inhibition of growth at 10 µM (MDA-MB-231)?
A: 87.5%

Q: What about the inhibition of growth at 10 µM (CAKI-1) of the same compound?
A: 13.6%

Q: What about the inhibition of growth at 10 µM (ACHN) of the same compound?
A: 14.3%

Q: What about the inhibition of growth at 10 µM (786-0) of the same compound?
A: 67.9%

Q: What about the inhibition of growth at 10 µM (SK-OV-3 [2]) of the same compound?
A: 72.8%

Q: And the inhibition of growth at 10 µM (SK-MEL-2)?
A: 100%

Q: What about the inhibition of growth at 10 µM (M14 [3]) of the same compound?
A: 67.2%

Q: What about the inhibition of growth at 10 µM (DU-145 [4]) of the same compound?
A: 56.8%

Q: What about the inhibition of growth at 10 µM (SNB-75 [5]) of the same compound?
A: 66.7%

Q: And the inhibition of growth at 10 µM (SNB-19 [6])?
A: 65.8%

Q: And the inhibition of growth at 10 µM (SW-620)?
A: 68.1%

Q: And the inhibition of growth at 10 µM (NCI-H522 [7])?
A: 52.4%

Q: What about the inhibition of growth at 10 µM (NCI-H322M) of the same compound?
A: 99%

Q: What about the inhibition of growth at 10 µM (NCI-H23) of the same compound?
A: 54.4%

Q: What about the inhibition of growth at 10 µM (HOP-92) of the same compound?
A: 58.8%

Q: What about the inhibition of growth at 10 µM [8] of the same compound?
A: 15.9%

Q: And the inhibition of growth at 10 µM (HL-60(TB))?
A: 68.3%

Q: What about the GI50 (UACC-62) of the same compound?
A: 1690 nM

Q: And the GI50 (OVCAR-4)?
A: 29.2 µM

Q: What about the GI50 (A549 [9]) of the same compound?
A: 1100 nM

Q: And the GI50 (SK-OV-3 [10])?
A: 1500 nM

Q: And the GI50 (UO-31)?
A: 856 nM

Q: And the GI50 (T47D)?
A: 6.37 µM

Q: What about the GI50 [11] of the same compound?
A: 670 nM

Q: And the RatioGI50 [12]?
A: 13

Q: What about the GI50 (MDA-MB-435) of the same compound?
A: 21.1 µM

Q: What about the GI50 (M14 [13]) of the same compound?
A: 9.25 µM

Q: And the GI50 (LOX IMVI)?
A: 8.61 µM

Q: What about the GI50 (DU-145 [14]) of the same compound?
A: 1800 nM

Q: And the GI50 (U-251)?
A: 13.1 µM

Q: And the GI50 (SNB-75 [15])?
A: 19.5 µM

Q: What about the GI50 (SNB-19 [16]) of the same compound?
A: 33.4 µM

Q: What about the GI50 (SF-539) of the same compound?
A: 8.8 µM

Q: And the GI50 (SF-295)?
A: 6.47 µM

Q: What about the GI50 (SF-268) of the same compound?
A: 1500 nM

Q: What about the GI50 (HCT-15) of the same compound?
A: 530 nM

Q: What about the GI50 (HCT-116) of the same compound?
A: 14.5 µM

Q: What about the GI50 [17] of the same compound?
A: 370 nM

Q: What about the GI50 (NCI-H522 [18]) of the same compound?
A: 10 µM

Q: And the GI50 (NCI-H460)?
A: 1700 nM

Q: What about the GI50 (EKVX) of the same compound?
A: 37.9 µM

Q: What about the GI50 (A549 [19]) of the same compound?
A: 12.2 µM

Q: What about the GI50 (CCRF-CEM) of the same compound?
A: 2360 nM
